Measured values taken from publication PMC3184254 (Nature Chemical Biology, 2011).
Like-named read-outs stand apart in the source and are kept apart here.

Key:
[1] = target: SUV39H1 (Homo sapiens, UniProt O43463); assay: BPS Bioscience assay, SUV39H1; format: biochemical
[2] = target: MLL (Homo sapiens, UniProt Q03164); assay: BPS Bioscience assay, MLL; format: biochemical
[3] = target: EZH2 (Homo sapiens, UniProt Q15910); assay: BPS Bioscience assay, EZH2; format: biochemical
[4] = target: T1, SETD8 (Homo sapiens, UniProt Q9NQR1); assay: SAHH-coupled assay, SETD8; format: biochemical
T1 sequence (Q9NQR1 1-393): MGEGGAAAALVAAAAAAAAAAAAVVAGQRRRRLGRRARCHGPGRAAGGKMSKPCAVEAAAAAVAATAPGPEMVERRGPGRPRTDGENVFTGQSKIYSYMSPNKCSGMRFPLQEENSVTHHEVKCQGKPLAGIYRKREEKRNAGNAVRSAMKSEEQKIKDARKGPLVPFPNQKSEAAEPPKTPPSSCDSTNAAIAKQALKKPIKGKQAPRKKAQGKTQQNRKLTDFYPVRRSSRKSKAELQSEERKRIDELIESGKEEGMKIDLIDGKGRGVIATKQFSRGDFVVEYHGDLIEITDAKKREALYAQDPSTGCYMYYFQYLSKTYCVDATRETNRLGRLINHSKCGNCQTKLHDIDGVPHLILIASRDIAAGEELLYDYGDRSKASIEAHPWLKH
Method in brief: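 A fluorescence-based coupled assay used S-adenosyl-L-homocysteine hydrolase to follow conversion of cofactor SAM to SAH by the methyltransferase. IC50 values are the average of at least two separate experiments.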

[5] = target: JMJD2E (Homo sapiens, UniProt B2RXH2); assay: Alphascreen assay, JMJD2E; format: biochemical
Chain of JMJD2E (B2RXH2 whole entry): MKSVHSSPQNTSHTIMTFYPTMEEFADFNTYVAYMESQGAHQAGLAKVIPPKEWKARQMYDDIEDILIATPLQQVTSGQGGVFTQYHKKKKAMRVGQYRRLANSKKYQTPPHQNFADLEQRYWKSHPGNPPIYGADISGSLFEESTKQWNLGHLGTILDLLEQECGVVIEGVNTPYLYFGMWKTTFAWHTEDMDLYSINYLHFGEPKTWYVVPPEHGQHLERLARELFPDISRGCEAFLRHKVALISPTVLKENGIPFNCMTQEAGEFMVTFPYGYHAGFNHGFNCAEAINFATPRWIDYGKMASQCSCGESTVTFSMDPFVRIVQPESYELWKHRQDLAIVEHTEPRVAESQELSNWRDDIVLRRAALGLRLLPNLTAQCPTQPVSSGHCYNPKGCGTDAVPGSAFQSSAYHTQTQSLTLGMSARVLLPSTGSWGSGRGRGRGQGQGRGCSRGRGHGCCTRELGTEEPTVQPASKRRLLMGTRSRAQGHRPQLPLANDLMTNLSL

[6] = target: T2, G9a (Homo sapiens, UniProt Q96KQ7); assay: G9a fluorescence-polarization peptide displacement assay; format: binding
T2 sequence (Q96KQ7 1-1210): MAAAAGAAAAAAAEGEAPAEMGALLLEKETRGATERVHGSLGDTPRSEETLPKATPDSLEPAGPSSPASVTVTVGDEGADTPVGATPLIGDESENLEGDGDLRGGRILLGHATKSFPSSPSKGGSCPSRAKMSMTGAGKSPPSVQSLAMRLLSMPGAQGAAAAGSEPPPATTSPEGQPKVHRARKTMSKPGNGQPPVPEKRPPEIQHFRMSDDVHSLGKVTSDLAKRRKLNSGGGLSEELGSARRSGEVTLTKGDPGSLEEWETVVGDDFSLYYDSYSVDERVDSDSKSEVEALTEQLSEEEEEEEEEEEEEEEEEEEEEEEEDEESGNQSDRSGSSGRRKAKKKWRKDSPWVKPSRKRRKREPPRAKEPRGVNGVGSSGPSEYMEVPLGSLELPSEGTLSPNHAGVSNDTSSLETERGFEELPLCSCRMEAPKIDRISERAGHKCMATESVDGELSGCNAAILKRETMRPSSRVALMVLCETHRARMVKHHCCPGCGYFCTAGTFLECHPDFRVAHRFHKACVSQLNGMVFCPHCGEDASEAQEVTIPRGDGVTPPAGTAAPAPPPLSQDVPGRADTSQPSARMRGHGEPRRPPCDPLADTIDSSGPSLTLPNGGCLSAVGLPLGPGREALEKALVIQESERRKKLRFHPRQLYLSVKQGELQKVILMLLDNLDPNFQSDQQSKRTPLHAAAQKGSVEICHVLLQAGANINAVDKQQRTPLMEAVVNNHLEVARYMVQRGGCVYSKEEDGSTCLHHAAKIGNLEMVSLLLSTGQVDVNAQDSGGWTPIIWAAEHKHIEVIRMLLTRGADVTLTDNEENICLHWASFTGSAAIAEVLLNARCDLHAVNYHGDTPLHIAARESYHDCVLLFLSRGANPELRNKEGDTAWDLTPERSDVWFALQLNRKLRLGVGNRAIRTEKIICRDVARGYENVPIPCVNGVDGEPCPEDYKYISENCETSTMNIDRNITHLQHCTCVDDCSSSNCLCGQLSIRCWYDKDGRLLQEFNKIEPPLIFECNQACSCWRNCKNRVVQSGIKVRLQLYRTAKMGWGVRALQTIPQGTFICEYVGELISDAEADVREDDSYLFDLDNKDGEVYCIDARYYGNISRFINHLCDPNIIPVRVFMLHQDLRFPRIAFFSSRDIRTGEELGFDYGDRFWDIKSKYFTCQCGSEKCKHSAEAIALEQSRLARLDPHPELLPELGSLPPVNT

[7] = tested on: 26 out of 29 targets in the Ricerca Selectivity Panel; assay: Ricerca Selectivity Panel; format: binding; conditions: at 1 μM
[8] = target: muscarinic M2 receptor (Homo sapiens, UniProt P08172); assay: Ricerca Selectivity Panel, muscarinic M2; format: binding
Chain of muscarinic M2 receptor (P08172 whole entry): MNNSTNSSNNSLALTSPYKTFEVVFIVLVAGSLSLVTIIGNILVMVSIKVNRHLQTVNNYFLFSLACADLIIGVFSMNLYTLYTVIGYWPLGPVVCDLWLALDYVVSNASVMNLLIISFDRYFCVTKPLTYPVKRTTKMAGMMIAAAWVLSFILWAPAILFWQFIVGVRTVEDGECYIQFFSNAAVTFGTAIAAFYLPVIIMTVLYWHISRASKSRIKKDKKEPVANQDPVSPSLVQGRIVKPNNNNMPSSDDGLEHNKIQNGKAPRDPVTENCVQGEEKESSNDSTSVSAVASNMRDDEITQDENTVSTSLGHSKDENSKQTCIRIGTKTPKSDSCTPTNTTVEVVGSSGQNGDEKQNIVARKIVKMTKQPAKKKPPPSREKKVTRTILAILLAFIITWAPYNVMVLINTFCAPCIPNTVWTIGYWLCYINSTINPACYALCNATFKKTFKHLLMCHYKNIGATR

[9] = tested on: 45 targets, including 36 GPCRs; assay: NIMH Psychoactive Drug Screen Program Selectivity Panel; format: binding; conditions: at 1 μM
[10] = tested on: M1, M2 and M4; assay: M1, M2 and M4 functional assays; format: cell-based
[11] = Solution stability by 1H NMR and LC-MS; format: physicochemical; conditions: 10 mM in deuterated DMSO and deuterated H2O (90:10), room temperature, 4 weeks
[12] = tested on: H3K9me2 levels in 22RV1 cells; assay: H3K9me2 in-cell western, 22RV1; format: cell-based; conditions: Homo sapiens, 22Rv1, read-out: IC50 for reduction of H3K9me2 levels
[13] = tested on: H3K9me2 levels in breast, prostate, colon carcinomas and normal fibroblast cells; assay: H3K9me2 in-cell western, tumor and normal cell lines; format: cell-based, human
[14] = tested on: MCF7 cells; assay: Clonogenicity assay, MCF7; format: cell-based, human
[15] = tested on: H3K9me2 at genomic loci on chr3 and chrX in MCF7 cells; assay: ChIP-chip with H3K9me2 antibody; format: cell-based, human; conditions: 320 nM for 14 d
[16] = tested on: DNA methylation on chr3 and chrX in MCF7 cells; assay: DNA methylation microarray analysis, MCF7; format: cell-based, human; conditions: 14 d at 70 or 320 nM
[17] = tested on: HSC1-EF1α-EGFP-Puromycin retrovirus in J1 mES cells; assay: Reactivation of silent EGFP retrovirus vector, flow cytometry; format: cell-based, mouse
[18] = tested on: H3K9me2 at EGFP provirus and MAGEA2 promoter in mES cells; assay: ChIP of H3K9me2 in mES cells; format: cell-based, mouse; conditions: 500 nM for 3 or 7 d
[19] = assay results from BPS Bioscience

Chain of SUV39H1 (O43463 whole entry, species assumed): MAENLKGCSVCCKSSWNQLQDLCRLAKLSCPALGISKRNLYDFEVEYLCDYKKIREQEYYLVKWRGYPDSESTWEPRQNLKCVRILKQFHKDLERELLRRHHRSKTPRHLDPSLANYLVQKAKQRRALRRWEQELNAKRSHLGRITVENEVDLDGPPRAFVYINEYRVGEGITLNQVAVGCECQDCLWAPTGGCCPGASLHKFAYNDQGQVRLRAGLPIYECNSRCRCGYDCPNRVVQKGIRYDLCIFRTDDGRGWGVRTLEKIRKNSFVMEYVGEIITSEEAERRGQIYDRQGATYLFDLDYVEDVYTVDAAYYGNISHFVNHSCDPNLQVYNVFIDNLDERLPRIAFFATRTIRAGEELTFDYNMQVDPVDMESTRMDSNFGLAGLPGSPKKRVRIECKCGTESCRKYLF
Chain of EZH2 (Q15910 whole entry, species assumed): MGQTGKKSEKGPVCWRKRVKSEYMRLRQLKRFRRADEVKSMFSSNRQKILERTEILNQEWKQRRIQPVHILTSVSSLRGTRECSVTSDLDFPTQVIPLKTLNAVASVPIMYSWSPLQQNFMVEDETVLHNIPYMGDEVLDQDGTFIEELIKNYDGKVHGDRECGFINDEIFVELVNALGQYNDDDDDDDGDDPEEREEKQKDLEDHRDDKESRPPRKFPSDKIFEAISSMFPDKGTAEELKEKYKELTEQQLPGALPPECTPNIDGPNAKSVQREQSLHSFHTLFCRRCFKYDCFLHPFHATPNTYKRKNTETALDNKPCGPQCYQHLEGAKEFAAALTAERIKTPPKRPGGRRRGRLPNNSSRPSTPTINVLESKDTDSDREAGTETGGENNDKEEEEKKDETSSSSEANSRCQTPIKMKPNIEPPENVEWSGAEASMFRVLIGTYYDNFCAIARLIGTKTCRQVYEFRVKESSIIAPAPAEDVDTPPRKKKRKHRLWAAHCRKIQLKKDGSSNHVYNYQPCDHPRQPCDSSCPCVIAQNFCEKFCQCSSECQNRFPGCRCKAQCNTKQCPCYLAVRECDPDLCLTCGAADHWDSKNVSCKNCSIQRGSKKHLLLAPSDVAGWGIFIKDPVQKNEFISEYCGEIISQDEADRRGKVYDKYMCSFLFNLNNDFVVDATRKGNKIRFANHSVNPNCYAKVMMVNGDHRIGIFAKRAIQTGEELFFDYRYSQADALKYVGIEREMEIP
Chain of EZH2 (O75530 whole entry partner, species assumed): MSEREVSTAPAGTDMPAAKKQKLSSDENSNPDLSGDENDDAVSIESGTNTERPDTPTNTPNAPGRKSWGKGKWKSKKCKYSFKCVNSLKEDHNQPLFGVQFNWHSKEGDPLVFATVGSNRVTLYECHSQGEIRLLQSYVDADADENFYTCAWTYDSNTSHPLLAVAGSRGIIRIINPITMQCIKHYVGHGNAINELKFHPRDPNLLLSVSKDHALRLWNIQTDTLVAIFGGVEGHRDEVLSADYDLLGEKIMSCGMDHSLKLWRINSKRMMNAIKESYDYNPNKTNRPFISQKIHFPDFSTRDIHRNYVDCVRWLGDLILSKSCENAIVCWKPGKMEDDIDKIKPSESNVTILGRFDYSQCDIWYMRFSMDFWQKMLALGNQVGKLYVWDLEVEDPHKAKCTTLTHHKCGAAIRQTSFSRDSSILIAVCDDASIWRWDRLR
Chain of EZH2 (Q15022 whole entry partner, species assumed): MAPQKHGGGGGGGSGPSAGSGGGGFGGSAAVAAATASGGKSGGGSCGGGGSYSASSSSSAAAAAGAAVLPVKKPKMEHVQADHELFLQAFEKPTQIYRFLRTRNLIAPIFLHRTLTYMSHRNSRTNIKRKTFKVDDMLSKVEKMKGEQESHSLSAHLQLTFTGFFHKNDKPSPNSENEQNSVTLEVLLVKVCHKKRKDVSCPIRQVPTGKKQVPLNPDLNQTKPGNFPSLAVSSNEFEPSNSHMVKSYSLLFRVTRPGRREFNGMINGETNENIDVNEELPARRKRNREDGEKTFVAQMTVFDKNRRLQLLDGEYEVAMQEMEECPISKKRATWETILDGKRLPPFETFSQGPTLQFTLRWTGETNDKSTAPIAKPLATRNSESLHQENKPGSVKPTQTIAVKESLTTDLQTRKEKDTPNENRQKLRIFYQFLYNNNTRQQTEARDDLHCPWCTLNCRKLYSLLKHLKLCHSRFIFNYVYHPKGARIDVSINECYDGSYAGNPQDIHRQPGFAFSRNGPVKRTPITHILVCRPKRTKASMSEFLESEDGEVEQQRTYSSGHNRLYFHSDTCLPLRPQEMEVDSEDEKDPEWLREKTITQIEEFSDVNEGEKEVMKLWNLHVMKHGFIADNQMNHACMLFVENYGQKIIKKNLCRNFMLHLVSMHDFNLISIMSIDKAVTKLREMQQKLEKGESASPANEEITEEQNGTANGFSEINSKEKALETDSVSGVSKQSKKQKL
Chain of EZH2 (Q09028 whole entry partner, species assumed): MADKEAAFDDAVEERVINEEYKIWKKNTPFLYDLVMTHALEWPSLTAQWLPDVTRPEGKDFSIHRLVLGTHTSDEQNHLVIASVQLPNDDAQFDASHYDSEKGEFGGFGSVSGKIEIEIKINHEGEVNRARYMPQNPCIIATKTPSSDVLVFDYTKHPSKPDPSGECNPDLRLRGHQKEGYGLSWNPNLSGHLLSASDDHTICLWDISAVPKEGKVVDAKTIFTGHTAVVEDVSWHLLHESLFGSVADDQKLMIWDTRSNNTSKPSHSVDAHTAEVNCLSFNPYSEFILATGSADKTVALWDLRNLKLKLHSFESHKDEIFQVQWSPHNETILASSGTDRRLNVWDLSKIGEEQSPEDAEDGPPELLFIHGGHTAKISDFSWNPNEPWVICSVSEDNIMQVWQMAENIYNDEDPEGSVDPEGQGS
Chain of EZH2 (Q6ZN18 whole entry partner, species assumed): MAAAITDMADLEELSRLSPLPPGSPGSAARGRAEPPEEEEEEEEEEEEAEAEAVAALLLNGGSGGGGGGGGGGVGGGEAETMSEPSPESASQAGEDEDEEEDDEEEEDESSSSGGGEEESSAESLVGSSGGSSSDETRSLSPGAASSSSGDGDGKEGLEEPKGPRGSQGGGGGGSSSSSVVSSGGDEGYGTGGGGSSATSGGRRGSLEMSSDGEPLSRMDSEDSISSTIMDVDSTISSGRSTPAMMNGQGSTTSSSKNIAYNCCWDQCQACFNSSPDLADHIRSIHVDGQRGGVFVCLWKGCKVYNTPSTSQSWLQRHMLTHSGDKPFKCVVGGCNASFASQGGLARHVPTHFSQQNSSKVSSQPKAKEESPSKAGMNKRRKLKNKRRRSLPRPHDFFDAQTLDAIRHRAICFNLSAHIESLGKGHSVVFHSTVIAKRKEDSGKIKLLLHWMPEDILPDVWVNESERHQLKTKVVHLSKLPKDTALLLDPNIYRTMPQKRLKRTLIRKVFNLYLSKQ

For `COc1cc2c(NC3CCN(C(C)C)CC3)nc(C3CCCCC3)nc2cc1OCCCN1CCCC1` [UNC0638], the IC50 [1] was over 10 µM, the IC50 [1, 19] was “inactive” and the IC50 [2] was over 10 µM. For the same molecule, the IC50 [2, 19] was “inactive”, the IC50 [3] was over 10 µM and the IC50 [3, 19] was “inactive”. For the same molecule, the IC50 [4] was over 10 µM, the IC50 ([4]; SAHH-coupled assay) was “inactive” and the IC50 [5] was 4.5 µM. For the same molecule, the “displacement of fluorescein-labeled 15-mer H3 peptide (residues 1–15)” value [6] was “high efficiency”, the inhibition [7] was under 30% and the inhibition at 1 µM [8] was 64%. The inhibition ([9]; against 6 targets in the panel) was over 50%, the inhibition ([9]; against 39 targets in the panel) was under 50% and the agonist activity [10] was “no agonist activity”. For the same molecule, the stability in solution [11] was “stable”, the IC50 [12] was 0.048 µM and the IC50 ([13]; Homo sapiens, Fibroblast, read-out: potency in reducing H3K9me2 levels) was 0.048 to 0.238 µM. The “reduction of H3K9me2 levels” value ([13]; at 250 nM, variety of cell lines) was 60–80%, the clonogenicity [14] was “marked concentration-dependent reduction of clonogenicity” and the “genomic regions containing H3K9me2 on chr3 and chrX” value [15] was “significantly fewer genomic regions containing H3K9me2”. The “total levels of DNA methylation on chr3 and chrX” value [16] was “not altered”, the “EGFP+ cells, maximal level” value ([17]; day 10, UNC0638 100, 250 or 500 nM, untreated 36%) was 63% and the “EGFP+ cells” value ([17]; day 12) was 75%. For the same molecule, the “H3K9me2 at EGFP provirus and MAGEA2 promoter (ChIP)” value [18] was “decreased H3K9me2 at both targets by day 3”.
